# Assay results taken from publication PMC6448596 (Cell reports, 2019).
# Key:
# [1] = tested on: p53 turnover in MV4:11 cells; assay: Cycloheximide; assay type: cell-based, human; conditions: MV4:11, 2 μM, 24 h before CHX
# In short: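 Before the cycloheximide chase, MV4:11 cells were pretreated 24 h with 2 μM test compound, 2 μM Nutlin-3 as comparator, or DMSO only. p53 was then followed by immunoblot.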
# [2] = tested on: p53 and p21 protein levels in MV4:11 cells; assay: p53/p21 induction western blot; assay type: cell-based, human; conditions: MV4:11, 30 µM OICR-9429
# In short: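 Treatment lasted 24 h with test compound or its negative control, at 2 μM in MV4:11 and 3 μM in Molm13. Comparators were 2 μM Nutlin-3 or 0.1% DMSO. Four million cells were PBS-washed and lysed 10 min on ice in Kischkel buffer. p53 and p21 were detected by western blot, with histone H3 as loading control.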
# MV4:11 cells = assay: Proliferation assay; assay type: cell-based, human; conditions: Homo sapiens, MV4-11, 72 h, MV4:11, 3 days, mean with SEM
# In short: (§1)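 CellTiter-Glo, 5,000 cells/well. Cells received 0.1% DMSO or at least five two-fold dilutions of test compound (top 50 μM, final DMSO 0.1%), in triplicate wells and ≥2 biological replicates, for 72 h at 37°C. Reagent was added after equilibration to RT, with 30 min dark incubation before luminescence. Signals were normalized to DMSO wells and GI50 obtained by curve fitting. Curve error bars are SEM.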
# [3] = tested on: ribosome protein gene expression in MV4:11 cells; assay: RT-qPCR quantification of RPG mRNA expression; assay type: cell-based, human; conditions: MV4:11, three days, 50 µM OICR-9429 (adjusted to relative GI50)
# In short: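 Cells were lysed in Trizol and total RNA isolated on columns with DNase digestion. 1 μg RNA was reverse transcribed with MuLV reverse transcriptase in 20 μl, then diluted three-fold in nuclease-free water before qPCR.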
# HEL cells = assay: Proliferation assay; assay type: cell-based; conditions: Homo sapiens, 72 h
# In short: as §1
# WDR5 [4] = target: T1, WDR5 (Homo sapiens, UniProt P61964); assay: 10-mer-Thr-FAM peptide TR-FRET competition assay; assay type: binding; conditions: relative to C3
# MA93 FLT3-ITD cells = assay: Proliferation assay; assay type: cell-based; conditions: Homo sapiens, 72 h
# In short: (§2)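 CellTiter-Glo at 2,000 cells/well. MA93 Ras and MA93 FLT3/ITD were maintained in IMDM/20% FBS. Parental MA93 received IMDM/20% FBS plus 10 ng/mL human SCF, TPO, FLT3L, IL3 and IL6. Dosing used ≥5 two-fold dilutions from 50 μM top, 0.1% DMSO final, in triplicate wells with ≥2 biological replicates. Plates ran 72 h at 37°C, followed by 30 min reagent incubation at RT in the dark. GI50 came from DMSO-normalized luminescence.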
# SET-2 cells = assay: Proliferation assay; assay type: cell-based; conditions: Homo sapiens, SET-2, 72 h
# In short: as §1
# K562 cells = assay: Proliferation assay; assay type: cell-based; conditions: Homo sapiens, K562, 72 h
# In short: as §1
# THP-1 cells = assay: Proliferation assay; assay type: cell-based; conditions: Homo sapiens, THP-1, 72 h
# In short: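 THP-1 cells were grown in RPMI-1640 with 0.05 mM 2-mercaptoethanol and 10% FBS. Cells were plated 5,000/well with ≥5 two-fold dilutions of test compound (top 50 μM, 0.1% DMSO final), in triplicate wells with ≥2 biological replicates.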
# NOMO-1 cells = assay: Proliferation assay; assay type: cell-based; conditions: Homo sapiens, NOMO-1, 72 h
# In short: as §1
# Molm13 cells = assay: Proliferation assay; assay type: cell-based; conditions: Homo sapiens, MOLM-13, 72 h
# In short: as §1
# MA93 cells = assay: Proliferation assay; assay type: cell-based; conditions: Homo sapiens, 72 h
# In short: as §2
# MA93 Ras cells = assay: Proliferation assay; assay type: cell-based; conditions: Homo sapiens, MA9.3RAS, 72 h
# In short: as §2
# RN2 cells = assay: Proliferation assay; assay type: cell-based, murine; conditions: Mus musculus, 72 h
# In short: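 Murine RN2 cells were seeded at 2,500/well and exposed to ≥5 two-fold dilutions (top 50 μM, 0.1% DMSO final) in triplicate wells, with ≥2 biological replicates, for 72 h. MTS reagent was added for 1.25 h at 37°C and absorbance read at 490 nm. Values were normalized to DMSO wells and GI50 fitted. Error bars are SEM.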
# HL60 cells = assay: Proliferation assay; assay type: cell-based; conditions: Homo sapiens, HL-60, 72 h
# In short: as §1
# WDR5 [5] = target: T1, WDR5; assay: ChIP-Seq of WDR5; assay type: cell-based; conditions: MV4:11, 2 μM, 4 h
# In short: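 MV4:11 cells at 10^6/ml were treated 4 h with 2 μM test compound, negative control or 0.1% DMSO. Cells were concentrated to 4 × 10^6/ml in PBS, fixed in 1% formaldehyde for 10 min at RT and quenched with 125 mM glycine. They were lysed in 1% SDS FA buffer. Sheared chromatin was diluted to 0.1% SDS and immunoprecipitated overnight at 4°C with anti-WDR5 (D9E1I or 429A) or IgG on BSA-blocked protein-A agarose. Peaks were compared by normalized average read counts.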
# MONO-Mac-6 cells = assay: Proliferation assay; assay type: cell-based; conditions: Homo sapiens, MONO-MAC-6, 72 h
# In short: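 MONO-MAC-6 cells were maintained in RPMI with 10% FBS, non-essential amino acids and OPI supplement. CellTiter-Glo used 5,000 cells/well and ≥5 two-fold dilutions from 50 μM (0.1% DMSO final), in triplicate wells with ≥2 biological replicates, over 72 h at 37°C.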
# [6] = tested on: gene expression in MV4:11 cells; assay: RNA-Seq; assay type: cell-based, human; conditions: MV4:11, 2 μM, 3 days
# GDM-1 cells = assay: Proliferation assay; assay type: cell-based; conditions: Homo sapiens, GDM-1, 72 h
# In short: as §1
# [7] = tested on: gene body transcription in MV4:11 cells; assay: PRO-Seq; assay type: cell-based, human; conditions: MV4:11, 36 μM, 15, 30 or 60 min
# In short: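 30 million MV4:11 cells were harvested 15, 30 or 60 min after test compound; 0.1% DMSO for 60 min was the reference. Cells were swollen on ice, lysed with 0.1% Triton/10% glycerol and Dounce-homogenized. Nuclei were stored at −80°C in 40% glycerol freezing buffer (2 × 10^7 nuclei/100 μl) and used for nuclear run-on. Beads were washed in high/medium/low salt; RNA was TRIzol-extracted.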
# WDR5 [8] = target: T1, WDR5; assay: Subcellular fractionation, WDR5 western blot; assay type: cell-based; conditions: MV4:11, 36 μM, 4 h
# WDR5 [9] = target: T1, WDR5; assay: ChIP-PCR of WDR5 binding; assay type: cell-based; conditions: MV4:11, 36 μM, 4 h
# In short: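 MV4:11 cells were treated 4 h with 36 μM test compound, its negative control or DMSO. They were cross-linked in 0.75–1% formaldehyde for 10 min at RT and quenched with 125 mM glycine. Cells were lysed in SDS/Triton formaldehyde lysis buffer. Chromatin from 6 million cells was used per IP, with anti-WDR5 (D9E1I) or IgG, followed by low-salt, high-salt, LiCl and TE washes. Signal is % input, biological triplicate, SEM.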
SMILES,GI50 (MV4:11 cells),GI50 (HEL cells),GI50 (MA93 FLT3-ITD cells),GI50 (SET-2 cells),GI50 (K562 cells),GI50 (THP-1 cells),GI50 (NOMO-1 cells),GI50 (Molm13 cells),GI50 (MA93 cells),GI50 (MA93 Ras cells),GI50 (RN2 cells),GI50 (HL60 cells),other results
"COc1ccc(C2=N[C@@H](c3ccc(Cl)cc3)[C@@H](c3ccc(Cl)cc3)N2C(=O)N2CCNC(=O)C2)c(OC(C)C)c1 [nutlin-3, reference compound]",–,–,–,–,–,–,–,–,–,–,–,–,p53 turnover in CHX chase [1]: increased the stability of p53
"CN1CCN(c2ccc(-c3cccc(CN4CCOCC4)c3)cc2NC(=O)c2c[nH]c(=O)cc2C(F)(F)F)CC1 [OICR-9429, reference compound]",31 µM,–,–,–,–,–,–,–,–,–,–,–,p53 and p21 protein induction [2]: induced both p53 and p21; transcription of RPGs [3]: selectively inhibited the transcription of WDR5-bound RPGs
"COc1cc(CNC(=O)c2cccc(CNC3=NCCN3)c2F)cc(OC)c1 [Compound C3nc, 3-(((4,5-dihydro-1H-imidazol-2-yl)amino)methyl)-N-(3,5-dimethoxybenzyl)-2-fluorobenzamide]",> 50 µM,> 50 µM,> 50 µM,> 50 µM,> 50 µM,> 50 µM,> 50 µM,> 50 µM,> 50 µM,> 50 µM,> 50 µM,> 50 µM,binding to WDR5 of negative control (WDR5 [4]): reduced affinity
"Cc1nc(F)ccc1-c1cc(C(=O)NCc2ccc(Cl)c(Cl)c2)ccc1Cn1ccn(C)c1=N [Compound C6nc, N-(3,4-dichlorobenzyl)-3-(6-fluoro-2-methylpyridin-3-yl)-4-((2-imino-3-methyl-2,3-dihydro-1H-imidazol-1-yl)methyl)benzamide]",42 ± 9.02 µM,> 50 µM,26.2 ± 4.75 µM,> 50 µM,31.7 ± 2.45 µM,> 50 µM,> 50 µM,> 50 µM,30.3 ± 5.94 µM,> 50 µM,> 50 µM,> 50 µM,WDR5 binding events on chromatin (WDR5 [5]): little impact on WDR5 binding; GI50 (MONO-Mac-6 cells): > 50 µM; effect on gene expression levels [6]: no significant effect on gene expression levels; GI50 (GDM-1 cells): > 50 µM
"COc1cc(CNC(=O)c2ccc(F)c(CNC3=NCCN3)c2)cc(OC)c1 [Compound C3, 3-(((4,5-dihydro-1H-imidazol-2-yl)amino)methyl)-N-(3,5-dimethoxybenzyl)-4-fluorobenzamide]",–,> 50 µM,21.2 ± 2.11 µM,> 50 µM,> 50 µM,> 50 µM,> 50 µM,–,22.1 ± 3.6 µM,> 50 µM,8.65 ± 0.989 µM,> 50 µM,increase in transcription [7]: no instances in which C3 promoted an increase in transcription; chromatin-bound WDR5 (P3 fraction) (WDR5 [8]): reduced the total amount of chromatin-bound WDR5; reduction in WDR5 binding at five loci (WDR5 [9]): > 10 fold
